In ChEMBL document CHEMBL3397026, “Synthesis and structure-activity relationships of novel phenoxyacetamide inhibitors of the Pseudomonas aeruginosa type III secretion system (T3SS)” (Bioorg Med Chem, 2015):

System: not listed separately
Experiment: Inhibition of T3SS-mediated translocation in Pseudomonas aerguinosa PA99U co-expressing PcrV and PopB/PopD assessed as inhibition of ExoU-mediated lysis of co-incubated CHO cells by LDH release assay
Format: cell-based
Conditions: Pseudomonas aeruginosa
In short: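 CHO cells co-incubated with P. aeruginosa PA99U33 plus compound, with procedure otherwise per earlier work. ExoU-mediated CHO lysis read out as LDH release. A parallel run without bacteria gave CHO cytotoxicity (CC50).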

SMILES	IC50
CC(Oc1ccc(Cl)cc1Cl)C(=O)NCc1ccc2sccc2c1 (centres undefined)	5.3 µM

System: CHO
Experiment: Cytotoxicity against CHO cells by LDH release assay
Format: cell-based
Conditions: Cricetulus griseus
In short: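 Assay run in parallel with the T3SS translocation assay, with CHO cells and compound but no P. aeruginosa. Cell death read as LDH release; CC50 derived.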

SMILES	IC50
CC(Oc1ccc(Cl)cc1Cl)C(=O)NCc1cccc2[nH]ccc12 (centres undefined)	24 µM
CCC(Oc1ccc(Cl)cc1Cl)C(=O)NCc1ccc2c(c1)OCO2 (centres undefined)	67 µM
CC(Oc1ccc(Cl)cc1)C(=O)NCc1ccc2c(c1)OCO2 (centres undefined)	65 µM
CC(Oc1ccc(Cl)cc1Cl)C(=O)NCc1ccc(F)cc1 (centres undefined)	59 µM
C[C@H](NC(=O)[C@@H](C)Oc1ccc(Cl)cc1Cl)c1ccc(F)cc1	32 µM
C[C@@H](Oc1ccc(Cl)cc1Cl)C(=O)N[C@H](C)c1ccc(F)cc1	97 µM
CC(Oc1ccc(Cl)cc1Cl)C(=O)NC1(c2ccc(F)cc2)CC1 (centres undefined)	28 µM
CC(Oc1ccc(Cl)cc1Cl)C(=O)NCCc1ccc(F)cc1 (centres undefined)	17 µM
CC(Oc1ccc(Cl)cc1Cl)C(=O)NNc1ccc(F)cc1 (centres undefined)	35 µM
CC(Oc1ccc(Cl)cc1Cl)C(=O)NNCc1ccc(F)cc1 (centres undefined)	31 µM
CC(Oc1ccc(Cl)cc1Cl)C(=O)NOCc1ccc(F)cc1 (centres undefined)	59 µM
CC(Oc1ccc(Cl)cc1Cl)C(=O)NCc1ccccc1 (centres undefined)	95 µM
CC(Oc1ccc(Cl)cc1Cl)C(=O)NCc1cccc(F)c1 (centres undefined)	27 µM
CC(Oc1ccc(Cl)cc1Cl)C(=O)NCc1ccccc1F (centres undefined)	47 µM
CC(Oc1ccc(Cl)cc1Cl)C(=O)NCc1ccc(Cl)cc1 (centres undefined)	39 µM
CC(Oc1ccc(Cl)cc1Cl)C(=O)NCc1cccc(Cl)c1 (centres undefined)	19 µM
Cc1ccc(CNC(=O)C(C)Oc2ccc(Cl)cc2Cl)cc1 (centres undefined)	25 µM
Cc1cccc(CNC(=O)C(C)Oc2ccc(Cl)cc2Cl)c1 (centres undefined)	45 µM
COc1ccc(CNC(=O)C(C)Oc2ccc(Cl)cc2Cl)cc1 (centres undefined)	71 µM
COc1ccc(CNC(=O)C(C)Oc2ccc(Cl)cc2Cl)cc1OC (centres undefined)	36 µM
CC(Oc1ccc(Cl)cc1Cl)C(=O)NCc1ccc2sccc2c1 (centres undefined)	30 µM
CC(Oc1ccc(Cl)cc1Cl)C(=O)NCc1ccc2occc2c1 (centres undefined)	11 µM
CC(Oc1ccc(Cl)cc1Cl)C(=O)NCc1ccc2cc[nH]c2c1 (centres undefined)	9.4 µM
CC(Oc1ccc(Cl)cc1Cl)C(=O)NCc1cc2ccccc2[nH]1 (centres undefined)	12 µM
CC(Oc1ccc(Cl)cc1Cl)C(=O)NCc1ccc2c(ccn2C)c1 (centres undefined)	6.3 µM
CC(Oc1ccc(Cl)cc1Cl)C(=O)NCc1cnc2[nH]ccc2c1 (centres undefined)	21 µM
CC[C@@H](Oc1ncc(Cl)cc1Cl)C(=O)NC(CO)c1ccc(F)cc1 (some centres undefined)	75 µM

Biological target: not listed separately
Experiment: Inhibition of T3SS-mediated secretion of an ExoS-beta-lactamase fusion protein into the culture medium in Pseudomonas aerguinosa MDM973 assessed as inhibition of nitrocefin hydrolysis by secretion assay
Set-up: species or system Pseudomonas aeruginosa
Conditions: not given
In short: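 ExoS-βLA fusion protein secreted by strain MDM973, detected as hydrolysis of chromogenic nitrocefin by the externalized enzyme. Absorbance read at 490 nm. Percent inhibition calculated relative to drug-free (0%) and uninduced controls (no ExoS-βLA secreted; 100%).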

IC50	SMILES
> 100 µM	O=C(COc1ccc(Cl)cc1Cl)NCc1ccc2c(c1)OCO2
> 100 µM	CC(C)(Oc1ccc(Cl)cc1Cl)C(=O)NCc1ccc2c(c1)OCO2
> 100 µM	CCCC(Oc1ccc(Cl)cc1Cl)C(=O)NCc1ccc2c(c1)OCO2 (centres undefined)
> 100 µM	CC(C)C(Oc1ccc(Cl)cc1Cl)C(=O)NCc1ccc2c(c1)OCO2 (centres undefined)
> 100 µM	CC(Oc1ccc(Cl)cc1F)C(=O)NCc1ccc2c(c1)OCO2 (centres undefined)
> 100 µM	CC(Oc1ccc(F)cc1F)C(=O)NCc1ccc2c(c1)OCO2 (centres undefined)
> 100 µM	CC(Oc1ccc(C#N)cc1Cl)C(=O)NCc1ccc2c(c1)OCO2 (centres undefined)
> 100 µM	COc1ccc(OC(C)C(=O)NCc2ccc3c(c2)OCO3)c(Cl)c1 (centres undefined)
> 100 µM	CC(C(=O)NCc1ccc2c(c1)OCO2)S(=O)(=O)c1ccc(Cl)cc1Cl (centres undefined)
> 100 µM	CC(C(=O)NCc1ccc(F)cc1)S(=O)(=O)c1ccc(Cl)cc1Cl (centres undefined)
> 100 µM	CC(Cc1ccc(Cl)cc1Cl)C(=O)NCc1ccc2c(c1)OCO2 (centres undefined)
> 100 µM	CC(Cc1ccc(Cl)cc1Cl)C(=O)NCc1ccc(F)cc1 (centres undefined)
> 100 µM	CC(Oc1ccc(Cl)cc1Cl)C(=O)NC(C(=O)O)c1ccc(F)cc1 (centres undefined)
> 100 µM	CC(Oc1ccc(Cl)cc1Cl)C(=O)Nc1ccc(F)cc1 (centres undefined)
> 100 µM	CC(Oc1ccc(Cl)cc1Cl)C(=O)NCCCc1ccc(F)cc1 (centres undefined)
> 100 µM	CC(Oc1ccc(Cl)cc1Cl)C(=O)OCc1ccc(F)cc1 (centres undefined)
> 100 µM	CC(Oc1ccc(Cl)cc1Cl)C(=O)OCCc1ccc(F)cc1 (centres undefined)
> 100 µM	CC(Oc1ccc(Cl)cc1Cl)C(=O)CCc1ccc(F)cc1 (centres undefined)

SMILES	IC50
CC(Oc1ccc(Cl)cc1Cl)C(=O)N(C)Cc1ccc(F)cc1 (centres undefined)	28.5 µM
COc1ccccc1CNC(=O)C(C)Oc1ccc(Cl)cc1Cl (centres undefined)	28 µM
CC(Oc1ccc(Cl)cc1Cl)C(=O)NCc1ccc2sccc2c1 (centres undefined)	6 µM
